Results as given in the M2OR odorant receptor database.

Experiments:
Conditions in all cases: stereoisomer not certain
[1] = biological target: T1, OR7D4 (Homo sapiens) (UniProt Q8NG98)
T1 sequence (whole entry): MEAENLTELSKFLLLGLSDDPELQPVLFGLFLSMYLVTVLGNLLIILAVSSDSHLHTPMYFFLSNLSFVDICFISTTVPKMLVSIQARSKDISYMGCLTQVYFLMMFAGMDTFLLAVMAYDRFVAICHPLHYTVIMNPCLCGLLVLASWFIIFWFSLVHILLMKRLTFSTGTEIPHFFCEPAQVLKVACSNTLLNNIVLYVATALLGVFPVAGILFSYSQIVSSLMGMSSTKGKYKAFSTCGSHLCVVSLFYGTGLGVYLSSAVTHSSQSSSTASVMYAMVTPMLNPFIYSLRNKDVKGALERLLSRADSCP
Summary of the method: (§1)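 Whether a receptor–molecule pair is responsive (active) rests on the original authors' judgment that its measured signal was statistically different from baseline. Pairs without that judgment are non-responsive (inactive). Sources used varied assay methods, commonly transient luciferase assays in mammalian cell lines.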

[2] = system: OR7D4
Sequence of OR7D4 (as listed by the source): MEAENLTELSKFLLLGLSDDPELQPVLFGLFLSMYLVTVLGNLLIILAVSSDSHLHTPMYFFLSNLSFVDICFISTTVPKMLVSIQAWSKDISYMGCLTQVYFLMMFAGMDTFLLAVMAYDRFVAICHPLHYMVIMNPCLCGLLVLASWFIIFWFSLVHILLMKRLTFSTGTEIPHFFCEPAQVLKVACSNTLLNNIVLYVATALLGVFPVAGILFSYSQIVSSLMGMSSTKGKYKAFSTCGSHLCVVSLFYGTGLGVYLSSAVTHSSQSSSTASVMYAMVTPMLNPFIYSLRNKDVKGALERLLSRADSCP
Summary of the method: as §1

[3] = system: OR7D4 R88W
Sequence of OR7D4 R88W (as listed by the source, stated change not applied): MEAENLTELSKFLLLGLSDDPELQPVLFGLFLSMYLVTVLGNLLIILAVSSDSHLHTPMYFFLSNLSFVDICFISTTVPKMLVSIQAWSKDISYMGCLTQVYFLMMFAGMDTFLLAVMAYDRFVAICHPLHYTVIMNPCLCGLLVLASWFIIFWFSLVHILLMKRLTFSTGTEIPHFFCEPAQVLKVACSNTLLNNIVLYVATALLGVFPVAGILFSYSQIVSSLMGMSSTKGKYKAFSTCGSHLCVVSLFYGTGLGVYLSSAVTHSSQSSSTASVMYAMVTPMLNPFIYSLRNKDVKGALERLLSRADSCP
Summary of the method: as §1

[4] = biological target: OR7E24 (Homo sapiens) (UniProt Q6IFN5)
Sequence of OR7E24 (Homo sapiens) (Q6IFN5 whole entry): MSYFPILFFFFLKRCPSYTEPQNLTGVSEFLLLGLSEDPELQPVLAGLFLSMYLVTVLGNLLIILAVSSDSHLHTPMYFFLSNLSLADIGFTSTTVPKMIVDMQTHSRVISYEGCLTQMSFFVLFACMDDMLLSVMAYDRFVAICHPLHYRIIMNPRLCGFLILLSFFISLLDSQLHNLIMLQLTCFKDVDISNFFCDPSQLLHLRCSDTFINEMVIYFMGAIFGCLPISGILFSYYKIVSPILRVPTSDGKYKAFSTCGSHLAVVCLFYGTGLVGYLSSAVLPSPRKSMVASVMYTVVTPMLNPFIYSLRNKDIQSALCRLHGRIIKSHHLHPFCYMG
Summary of the method: as §1

[5] = biological target: OR7G1 (Homo sapiens) (UniProt Q8NGA0)
Sequence of OR7G1 (Homo sapiens) (Q8NGA0 whole entry): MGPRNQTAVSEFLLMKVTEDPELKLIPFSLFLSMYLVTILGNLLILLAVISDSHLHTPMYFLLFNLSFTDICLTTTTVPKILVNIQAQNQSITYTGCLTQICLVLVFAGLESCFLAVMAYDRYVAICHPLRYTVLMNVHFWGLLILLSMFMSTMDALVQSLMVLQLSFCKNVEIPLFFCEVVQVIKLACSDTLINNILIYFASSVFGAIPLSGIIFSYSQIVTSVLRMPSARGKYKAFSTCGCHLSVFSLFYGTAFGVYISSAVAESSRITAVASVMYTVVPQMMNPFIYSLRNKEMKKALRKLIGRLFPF
Summary of the method: as §1

[6] = system: OR7G2
Sequence of OR7G2 (as listed by the source): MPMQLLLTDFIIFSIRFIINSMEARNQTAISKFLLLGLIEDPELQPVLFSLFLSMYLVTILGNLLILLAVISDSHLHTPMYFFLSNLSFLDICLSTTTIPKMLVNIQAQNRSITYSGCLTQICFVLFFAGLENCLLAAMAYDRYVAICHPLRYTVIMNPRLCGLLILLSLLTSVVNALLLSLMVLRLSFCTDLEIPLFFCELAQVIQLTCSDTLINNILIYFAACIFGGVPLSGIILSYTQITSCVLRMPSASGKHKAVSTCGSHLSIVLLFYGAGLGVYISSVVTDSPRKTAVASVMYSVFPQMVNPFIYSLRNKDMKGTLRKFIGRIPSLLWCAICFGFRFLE
Summary of the method: as §1

[7] = biological target: OR7G3 (Homo sapiens) (UniProt Q8NG95)
Sequence of OR7G3 (Homo sapiens) (Q8NG95 whole entry): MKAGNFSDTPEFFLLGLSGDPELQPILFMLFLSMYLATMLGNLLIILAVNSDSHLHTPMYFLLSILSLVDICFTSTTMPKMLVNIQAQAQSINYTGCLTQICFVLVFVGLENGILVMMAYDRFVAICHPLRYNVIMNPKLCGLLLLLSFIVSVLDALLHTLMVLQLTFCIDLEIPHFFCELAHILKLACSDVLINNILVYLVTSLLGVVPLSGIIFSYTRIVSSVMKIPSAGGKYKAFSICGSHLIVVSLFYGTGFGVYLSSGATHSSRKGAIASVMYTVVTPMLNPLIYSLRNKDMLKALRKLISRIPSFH
Summary of the method: as §1

[8] = system: OR7G3 M29V
Sequence of OR7G3 M29V (as listed by the source, stated change not applied): as the sequence (Q8NG95 whole entry) above, with M29V counted along it
Summary of the method: as §1

[9] = biological target: OR8A1 (Homo sapiens) (UniProt Q8NGG7)
Sequence of OR8A1 (Homo sapiens) (Q8NGG7 whole entry): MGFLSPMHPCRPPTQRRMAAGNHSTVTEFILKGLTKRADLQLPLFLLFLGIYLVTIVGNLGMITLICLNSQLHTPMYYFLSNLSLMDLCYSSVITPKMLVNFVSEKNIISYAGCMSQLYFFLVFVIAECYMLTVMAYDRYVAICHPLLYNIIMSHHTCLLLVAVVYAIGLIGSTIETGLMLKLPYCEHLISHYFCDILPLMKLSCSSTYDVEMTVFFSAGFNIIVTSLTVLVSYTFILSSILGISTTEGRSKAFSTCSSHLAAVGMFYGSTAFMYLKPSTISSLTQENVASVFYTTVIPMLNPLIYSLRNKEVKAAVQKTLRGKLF
Summary of the method: as §1

[10] = biological target: OR8B12 (Homo sapiens) (UniProt Q8NGG6)
Sequence of OR8B12 (Homo sapiens) (Q8NGG6 whole entry): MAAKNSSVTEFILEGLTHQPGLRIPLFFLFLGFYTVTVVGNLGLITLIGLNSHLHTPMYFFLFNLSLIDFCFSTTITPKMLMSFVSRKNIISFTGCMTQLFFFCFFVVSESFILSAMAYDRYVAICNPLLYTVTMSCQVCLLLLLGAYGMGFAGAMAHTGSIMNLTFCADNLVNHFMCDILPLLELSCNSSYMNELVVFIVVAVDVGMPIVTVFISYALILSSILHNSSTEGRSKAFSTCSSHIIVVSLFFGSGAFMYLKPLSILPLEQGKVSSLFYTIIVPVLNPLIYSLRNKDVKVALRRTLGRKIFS
Summary of the method: as §1

[11] = biological target: OR8B2 (Homo sapiens) (UniProt Q96RD0)
Sequence of OR8B2 (Homo sapiens) (Q96RD0 whole entry): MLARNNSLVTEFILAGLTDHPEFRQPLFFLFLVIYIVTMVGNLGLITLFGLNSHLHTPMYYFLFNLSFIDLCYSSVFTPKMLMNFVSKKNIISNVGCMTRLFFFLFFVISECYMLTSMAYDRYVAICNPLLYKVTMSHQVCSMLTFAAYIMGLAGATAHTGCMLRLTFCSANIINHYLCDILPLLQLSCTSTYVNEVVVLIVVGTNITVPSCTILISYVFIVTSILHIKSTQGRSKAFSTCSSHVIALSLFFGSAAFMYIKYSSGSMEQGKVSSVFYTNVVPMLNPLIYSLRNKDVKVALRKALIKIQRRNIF
Summary of the method: as §1

[12] = system: OR8B2 L164F
Sequence of OR8B2 L164F (as listed by the source, stated change not applied): as the sequence (Q96RD0 whole entry) above, with L164F counted along it
Summary of the method: as §1

[13] = system: OR8B2 S273F
Sequence of OR8B2 S273F (as listed by the source, stated change not applied): as the sequence (Q96RD0 whole entry) above, with S273F counted along it
Summary of the method: as §1

[14] = biological target: OR8B3 (Homo sapiens) (UniProt Q8NGG8)
Sequence of OR8B3 (Homo sapiens) (Q8NGG8 whole entry): as the sequence (Q96RD0 whole entry) above, with R24Q, I34V, T47I, N94Y, R100Q, T205I, T208M counted along it
Summary of the method: as §1

[15] = system: OR8B3 H20R Q24R M114I
Summary of the method: as §1

[16] = system: OR8B3 H20R Q24R Y113H
Summary of the method: as §1

[17] = system: OR8B3 H20R Q24R
Summary of the method: as §1

[18] = biological target: OR8B4 (Homo sapiens) (UniProt Q96RC9)
Sequence of OR8B4 (Homo sapiens) (Q96RC9 whole entry): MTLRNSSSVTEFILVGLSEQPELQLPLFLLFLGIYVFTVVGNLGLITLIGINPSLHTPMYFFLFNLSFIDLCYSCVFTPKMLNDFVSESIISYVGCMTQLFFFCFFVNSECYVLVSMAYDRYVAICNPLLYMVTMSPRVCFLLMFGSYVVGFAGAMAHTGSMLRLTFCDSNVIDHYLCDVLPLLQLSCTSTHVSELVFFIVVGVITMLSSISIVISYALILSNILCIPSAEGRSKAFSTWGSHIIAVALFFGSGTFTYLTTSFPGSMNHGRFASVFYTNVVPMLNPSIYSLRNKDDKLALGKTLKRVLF
Summary of the method: as §1

[19] = system: OR8B4
Sequence of OR8B4 (as listed by the source): as the sequence (Q96RC9 whole entry) above, with E22G counted along it
Summary of the method: as §1

[20] = biological target: OR7G2 (Homo sapiens) (UniProt Q8NG99)
Sequence of OR7G2 (Homo sapiens) (Q8NG99 whole entry): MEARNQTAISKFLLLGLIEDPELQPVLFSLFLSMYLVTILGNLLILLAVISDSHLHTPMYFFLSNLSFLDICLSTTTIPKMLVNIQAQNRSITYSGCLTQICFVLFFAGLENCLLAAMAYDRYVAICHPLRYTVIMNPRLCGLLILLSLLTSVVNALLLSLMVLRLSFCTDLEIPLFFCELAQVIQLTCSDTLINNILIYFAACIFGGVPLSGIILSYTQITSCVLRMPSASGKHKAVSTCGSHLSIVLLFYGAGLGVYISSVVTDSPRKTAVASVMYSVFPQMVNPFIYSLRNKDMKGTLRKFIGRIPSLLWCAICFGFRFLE
Summary of the method: as §1

Measured: odorant receptor agonist call;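 also: active if original authors judged signal statistically different from baseline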

C=C(C)C1CCC2(C)OOC(C1)O2 (stereo unspecified)
inactive: [1] | [2]

C=CCOC(=O)Cc1ccccc1
not listed: [20]
inactive: all other assays above

Cc1c([N+](=O)[O-])c(C)c([N+](=O)[O-])c(C(C)(C)C)c1[N+](=O)[O-]
inactive: [1] | [4] | [5] | [20] | [7] | [9] | [10] | [11] | [14] | [18]
